Laboratory results taken from ChEMBL document CHEMBL1123391, “Synthesis and investigation of the beta-adrenoceptor agonist and platelet antiaggregatory properties of 1,7,8-trisubstituted 2,3,4,5-tetrahydro-1H-2-benzazepine analogues of trimetoquinol” (J Med Chem, 1986).

Tests used:
Format in all cases: functional, organism-based
Homo sapiens [1] = species: Homo sapiens; assay: Inhibitory activity against endoperoxide (U-46,619 2 uM) induced aggregation in Human Platelets
Summary of the method: (§1)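 Washed platelets from drug-free (≥10 days) human volunteers, suspended in modified Tyrode's solution pH 7.4 at 3 × 10^8/mL. Compound preincubated 3 min at 37 °C before agonist addition. Aggregation read turbidometrically (Born method, Mustard modification) in a dual-channel aggregometer. Values mean ± SEM from four to six donors; tested up to 400 μM.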

Homo sapiens [2] = species: Homo sapiens; assay: Inhibitory activity against phospholipase C (PLC 0.05 U/mL) induced aggregation in Human Platelets; summary of the method: as §1
Homo sapiens [3] = species: Homo sapiens; assay: Inhibitory activity against thrombin (0.03 U/mL) induced aggregation in Human Platelets; summary of the method: as §1
Homo sapiens [4] = species: Homo sapiens; assay: Inhibitory activity against endoperoxide (U-46,619 2 uM) induced aggregation in Human Platelets; NI is No Inhibitory activity up to a concentration of 400 uM; summary of the method: as §1
Homo sapiens [5] = species: Homo sapiens; assay: Inhibitory activity against thrombin (0.03 U/mL) induced aggregation in Human Platelets; NI is No Inhibitory activity up to a concentration of 400 uM; summary of the method: as §1

## COc1cc(C[C@H]2NCCc3cc(O)c(O)cc32)cc(OC)c1OC
Homo sapiens [1]
  IC50: 0.14 µM
Homo sapiens [2]
  IC50: 175 µM
Homo sapiens [3]
  IC50: 150 µM

## COc1cc(CC2NCCCc3cc(O)c(O)cc32)cc(OC)c1OC (configuration not stated)
Homo sapiens [4]
  IC50: No inhibition
Homo sapiens [5]
  IC50: No inhibition
Homo sapiens [2]
  IC50: 30 µM

## COc1cc(CC2NCCCc3cc4c(cc32)OCO4)cc(OC)c1OC (configuration not stated)
Homo sapiens [4]
  IC50: No inhibition
Homo sapiens [5]
  IC50: No inhibition
Homo sapiens [2]
  IC50: 3 µM

## COc1cc(C[C@@H]2NCCc3cc(O)c(O)cc32)cc(OC)c1OC [TRETOQUINOL]
Homo sapiens [1]
  IC50: 11 µM
Homo sapiens [2]
  IC50: 50 µM
Homo sapiens [3]
  IC50: 50 µM
